# Data reported in ChEMBL document CHEMBL1134906, “Arylpiperazine substituted heterocycles as selective alpha(1a) adrenergic antagonists” (Bioorg Med Chem Lett, 2002).
# How the values were obtained:
# [1] = target: T1, Alpha-1A adrenergic receptor (Homo sapiens, UniProt P35348); test: Displacement of [125I]HEAT from human Alpha-1A adrenergic receptor
# T1 sequence (P35348 whole entry): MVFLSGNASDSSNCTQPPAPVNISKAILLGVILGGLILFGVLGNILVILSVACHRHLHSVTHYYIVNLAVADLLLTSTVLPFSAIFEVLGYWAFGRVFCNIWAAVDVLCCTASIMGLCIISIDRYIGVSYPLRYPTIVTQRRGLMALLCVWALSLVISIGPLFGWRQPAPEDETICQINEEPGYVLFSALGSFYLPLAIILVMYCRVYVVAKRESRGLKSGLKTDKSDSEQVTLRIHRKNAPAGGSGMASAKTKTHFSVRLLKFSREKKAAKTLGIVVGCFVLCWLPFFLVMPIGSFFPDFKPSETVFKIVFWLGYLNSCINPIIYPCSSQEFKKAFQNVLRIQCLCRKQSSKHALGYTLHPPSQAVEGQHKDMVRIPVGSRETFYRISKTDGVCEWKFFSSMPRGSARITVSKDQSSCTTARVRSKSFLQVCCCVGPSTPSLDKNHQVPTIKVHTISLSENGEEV
# Procedure, shortened: (§1)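 Radioligand competition binding against 125I-HEAT ((±)-β-([125I]-3-iodo-4-hydroxyphenyl)ethylaminomethyl-tetralone), with COS cells as the receptor source. Ki values are derived from displacement and reported as means of three experiments.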
# [2] = target: T2, Alpha-1D adrenergic receptor (Homo sapiens, UniProt P25100); test: Displacement of [125I]HEAT from human Alpha-1D adrenergic receptor; procedure, shortened: as §1
# T2 sequence (P25100 whole entry): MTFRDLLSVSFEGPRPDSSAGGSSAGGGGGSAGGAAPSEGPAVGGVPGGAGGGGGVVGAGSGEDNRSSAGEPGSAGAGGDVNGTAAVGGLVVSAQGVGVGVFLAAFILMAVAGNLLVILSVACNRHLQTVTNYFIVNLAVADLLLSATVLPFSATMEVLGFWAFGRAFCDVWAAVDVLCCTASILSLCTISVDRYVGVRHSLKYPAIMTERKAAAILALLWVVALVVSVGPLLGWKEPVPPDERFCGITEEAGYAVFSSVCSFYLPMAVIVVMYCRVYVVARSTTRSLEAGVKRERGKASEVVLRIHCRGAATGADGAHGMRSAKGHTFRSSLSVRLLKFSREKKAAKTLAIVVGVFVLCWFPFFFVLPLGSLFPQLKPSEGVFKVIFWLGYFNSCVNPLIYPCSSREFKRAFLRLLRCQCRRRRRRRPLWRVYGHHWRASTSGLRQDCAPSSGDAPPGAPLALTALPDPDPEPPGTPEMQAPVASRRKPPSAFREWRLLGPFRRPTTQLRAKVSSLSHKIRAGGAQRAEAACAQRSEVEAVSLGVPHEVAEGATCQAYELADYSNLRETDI
# [3] = target: T3, Alpha-1B adrenergic receptor (Homo sapiens, UniProt P35368); test: Displacement of [125I]-HEAT from human Alpha-1B adrenergic receptor; procedure, shortened: as §1
# T3 sequence (P35368 whole entry): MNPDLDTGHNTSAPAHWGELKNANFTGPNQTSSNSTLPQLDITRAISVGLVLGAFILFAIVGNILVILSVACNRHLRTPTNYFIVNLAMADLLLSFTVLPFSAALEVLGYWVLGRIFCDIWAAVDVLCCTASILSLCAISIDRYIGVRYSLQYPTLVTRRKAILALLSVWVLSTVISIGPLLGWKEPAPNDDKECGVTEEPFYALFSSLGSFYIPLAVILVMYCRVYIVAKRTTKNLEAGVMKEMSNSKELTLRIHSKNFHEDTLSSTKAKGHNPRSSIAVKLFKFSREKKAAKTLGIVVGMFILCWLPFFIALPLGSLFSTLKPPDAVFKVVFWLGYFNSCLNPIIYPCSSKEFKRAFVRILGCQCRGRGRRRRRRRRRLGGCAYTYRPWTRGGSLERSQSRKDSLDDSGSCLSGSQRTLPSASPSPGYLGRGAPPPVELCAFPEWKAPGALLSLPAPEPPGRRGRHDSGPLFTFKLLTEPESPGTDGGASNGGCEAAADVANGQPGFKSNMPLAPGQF
# [4] = target: Alpha adrenergic receptor (1a and 1d) (Homo sapiens) (UniProt P35348+P25100); test: Relative binding affinity for alpha-1d and Alpha-1A adrenergic receptors; type: protein assay
# [5] = target: Adrenergic receptors; alpha-1 A & B (Homo sapiens) (UniProt P35348+P35368); test: Relative binding affinity for alpha-1b and alpha-1a adrenergic receptors; type: protein assay
Compound,Ki [1],Ki [2],Ki [3],Ki ratio [4],Ki ratio [5]
CC(C)Oc1ccccc1N1CCN(Cc2nc(CN3CCCCCC3=O)co2)CC1,3470 nM,> 5000 nM,> 5000 nM,> 1.4,> 1.4
OCc1cc(CN2CCN(c3ccccc3Oc3ccccc3)CC2)on1,1500 nM,3060 nM,3720 nM,2,2.5
CC(C)Oc1ccccc1N1CCN(Cc2nc(CN3C(=O)c4ccccc4C3=O)co2)CC1,297 nM,1110 nM,> 5000 nM,3.7,> 16.8
CC(C)Oc1ccccc1N1CCN(Cc2nc(CN3CCCC3=O)co2)CC1,1300 nM,> 5000 nM,> 5000 nM,> 3.8,> 3.8
CC(C)Oc1ccccc1N1CCN(Cc2nc(CN3C(=O)CC4(CCCC4)CC3=O)co2)CC1,82 nM,4140 nM,> 5000 nM,50,> 61
CC(C)Oc1ccccc1N1CCN(Cc2nc(CN3CCCCC3=O)co2)CC1,2320 nM,> 5000 nM,> 5000 nM,> 2.2,> 2.2
O=C1CCCCCN1Cc1cc(CN2CCN(c3ccccc3Oc3ccccc3)CC2)on1,86 nM,285 nM,> 5000 nM,3.3,> 58

# Stronger by Ki [1], values ahead:
Ki [1],Ki [2],Ki [3],Ki ratio [4],Ki ratio [5],Compound
28 nM,34.5 nM,> 5000 nM,1.2,> 170,O=C1CCCN1Cc1cc(CN2CCN(c3ccccc3Oc3ccccc3)CC2)on1
15 nM,170 nM,2200 nM,11.3,147,O=C1CCCCN1Cc1cc(CN2CCN(c3ccccc3Oc3ccccc3)CC2)on1
8.4 nM,1440 nM,> 5000 nM,174,> 595,CC(C)Oc1ccccc1N1CCN(Cc2cc(CN3CCCCC3=O)no2)CC1
1.2 nM,39.5 nM,1740 nM,33,1450,CC(C)Oc1ccccc1N1CCN(Cc2nc(CN3CCCCC3=O)cs2)CC1
1.1 nM,65.5 nM,2990 nM,60,2720,CC(C)Oc1ccccc1N1CCN(Cc2cc(CN3CCCC3=O)no2)CC1
0.9 nM,105 nM,4250 nM,112,4520,CC(C)Oc1ccccc1N1CCN(Cc2nc(CN3CCCC3=O)cs2)CC1
